Experimental findings from ChEMBL document CHEMBL6071149, “Synthesis and photo-induced anticancer activity of new 2-phenylethenyl-1H-benzo[e]indole dyes” (Eur J Med Chem, 2024) are described below.

Data set [1] has as its system G-361. Put plainly: Cytotoxicity against human G361 cells pretreated for 4 hrs followed by light irradiation of 10 J/cm2 at 414 nm measured after 68 hrs by MTT assay. The data set is classed as functional, cell-based. As to conditions: G-361, light or radiation study. A digest of the protocol:
(§1)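 Cells grown in phenol red-free DMEM with 10 % FBS, penicillin/streptomycin, 37 °C, 5 % CO₂. Compound added 24 h after plating and incubated 4 h. Irradiated cells received 414 nm LED light at 20 mW/cm², 10 J/cm², then were incubated 20 h or 68 h more. Dark plates were run in parallel without irradiation. MTT was added for 4 h, formazan dissolved in 10 % SDS, absorbance read at 570 nm. EC50 ± SD.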

Data set [2] deals with G-361. Put plainly: Cytotoxicity against human G361 cells under dark condition measured after 72 hrs by MTT assay. Type of data set: functional, cell-based. As to conditions: G-361, 72 h. The method in brief:
as §1
Background: Tetrazolium dyes change colour on reduction, which living cells bring about.

The nature of data set [3]: Cytotoxicity against human BJ cells under dark condition measured after 72 hrs by MTT assay. The data set is classed as toxicity, cell-based. A digest of the protocol:
as §1

For `CC1(C)C(/C=C/c2ccc(C(F)(F)F)cc2)=Nc2ccc3ccccc3c21`, the EC50 in the data set on G-361 [1] came out at 0.9 µM; in the data set with G-361 [2], 4 µM.
For the compound `CC1(C)C(/C=C/c2ccc(Br)cc2)=Nc2ccc3ccccc3c21`, in data set [3], the EC50 at 72 h is greater than 10 µM. Moreover, the 50% effective concentration (EC50) is 1.3 µM in the data set with G-361 [1] and 7.6 µM in the data set on G-361 [2].
For the compound `CC1(C)C(/C=C/c2cccc(C(F)(F)F)c2)=Nc2ccc3ccccc3c21`, in data set [3], the EC50 at 72 h was greater than 10 µM. Moreover, the EC50 in the data set on G-361 [1] turned out to be 1.3 µM; with G-361 [2] it was 7.6 µM.
The matching figures for `CC1(C)C(/C=C/c2ccc(C#N)cc2)=Nc2ccc3ccccc3c21`: 6.7 µM, 0.5 µM and 5.1 µM.
With `CC1(C)C(/C=C/c2ccccc2)=Nc2ccc3ccccc3c21`, the EC50 was 2.8 µM with G-361 [1] and 6.5 µM in the data set with G-361 [2].
The compound `CC1(C)C(/C=C/c2ccccc2[N+](=O)[O-])=Nc2ccc3ccccc3c21` gave an EC50 at 72 h in data set [3] greater than 10 µM. Further, the EC50 was determined as 1.1 µM in the data set with G-361 [1] and 7.8 µM with G-361 [2].
Turning to `CC1(C)C(/C=C/c2cccc(C#N)c2)=Nc2ccc3ccccc3c21`, the EC50 in the data set on G-361 [1] was determined as 0.9 µM; in the data set with G-361 [2] it was 3.7 µM.
`CN(C)c1ccc(/C=C/C2=Nc3ccc4ccccc4c3C2(C)C)cc1`: the EC50 in the data set with G-361 [1] and in the data set on G-361 [2] was greater than 10 µM throughout.
In data set [3], `CC1(C)C(/C=C/c2ccc(Cl)c([N+](=O)[O-])c2)=Nc2ccc3ccccc3c21` came in with an EC50 at 72 h greater than 10 µM. In addition, the EC50 came out at 0.3 µM in the data set on G-361 [1] and 7.2 µM in the data set with G-361 [2].
Take `CCN(CC)c1ccc(/C=C/C2=Nc3ccc4ccccc4c3C2(C)C)cc1`: the EC50 with G-361 [1] and with G-361 [2] was greater than 10 µM in each case.
Take `CC1(C)C(/C=C/c2ccc(F)cc2)=Nc2ccc3ccccc3c21`: the EC50 in the data set on G-361 [1] was found to be 4.1 µM; in the data set with G-361 [2], 7.3 µM.
Turning to `CC1(C)C(/C=C/c2ccc(C#N)c(F)c2)=Nc2ccc3ccccc3c21`, the EC50 at 72 h in data set [3] came to 7.2 µM. For the same compound, the figures for the EC50 in the data set with G-361 [1] and in the data set with G-361 [2] were 0.6 µM and 6.2 µM, respectively.
`CC1(C)C(/C=C/c2cc([N+](=O)[O-])ccc2Cl)=Nc2ccc3ccccc3c21`: the EC50 in the data set on G-361 [1] is 7.9 µM; in the data set on G-361 [2], greater than 10 µM.
For `CC1(C)C(/C=C/c2cccc([N+](=O)[O-])c2)=Nc2ccc3ccccc3c21`, in data set [3], a half-maximal response (EC50 at 72 h) required 5 µM. Besides, the results for the EC50 with G-361 [1] and in the data set on G-361 [2] were 0.4 µM and 2.9 µM, respectively.
Consider `CC1(C)C(/C=C/c2ccc(F)c([N+](=O)[O-])c2)=Nc2ccc3ccccc3c21`, for which the EC50 in the data set on G-361 [1] was 1.8 µM; with G-361 [2], 7.9 µM.
For `CC1(C)C(/C=C/c2cc(C(F)(F)F)cc(C(F)(F)F)c2)=Nc2ccc3ccccc3c21`, the EC50 at 72 h in data set [3] is greater than 10 µM. Also, the EC50 was 1.3 µM with G-361 [1] and greater than 10 µM with G-361 [2].
Take `CC1(C)C(/C=C/c2ccc(F)c(C#N)c2)=Nc2ccc3ccccc3c21`: the EC50 in the data set on G-361 [1] turned out to be 1.4 µM; with G-361 [2] it was 6.9 µM.
`Cc1ccc(/C=C/C2=Nc3ccc4ccccc4c3C2(C)C)cc1[N+](=O)[O-]` returned an EC50 at 72 h in data set [3] of 8 µM. Further, the EC50 in the data set on G-361 [1] was 0.9 µM; with G-361 [2] it was 6.6 µM.
`COc1ccc(/C=C/C2=Nc3ccc4ccccc4c3C2(C)C)cc1`: the EC50 in the data set on G-361 [1] is 5.2 µM; with G-361 [2], 9.5 µM.
With `CC1(C)C(/C=C/c2ccc([N+](=O)[O-])cc2)=Nc2ccc3ccccc3c21`, the EC50 at 72 h in data set [3] turned out to be 6 µM. The EC50 is 0.8 µM with G-361 [1] and 5.7 µM in the data set on G-361 [2].

As a reminder, the EC50 is the midpoint of the concentration-response curve.
